In brackets after ≈: the same amount, converted by molar mass. Activity calls are given as the source filed them.
Experiments:
[1] = test system: Staphylococcus aureus; experiment: Antibacterial activity against methicillin-resistant Staphylococcus aureus USA300 (ARLG 1568) assessed as bacterial growth inhibition incubated for 18 to 20 hrs by CLSI based broth microdilution assay; type: functional; conditions: time 18-20 hrs
In short: (§1)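 CLSI broth microdilution; compounds and control antibiotics made up at 10 mg mL−1 in DMSO (stock), serially diluted 1:2 across the plate. Inoculum adjusted to 0.5 McFarland, then diluted 1:100 into wells. Plates incubated static at 37 °C for 18–20 h before MIC read.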

[2] = test system: Staphylococcus aureus; experiment: Antibacterial activity against methicillin-resistant Staphylococcus aureus USA300 (ARLG 1561) assessed as bacterial growth inhibition incubated for 18 to 20 hrs by CLSI based broth microdilution assay; type: functional; conditions: time 18-20 hrs; in short: as §1
[3] = test system: Staphylococcus aureus; experiment: Bactericidal activity against methicillin-resistant Staphylococcus aureus ATCC 33592 assessed as reduction in colony forming unit at 1 x MIC incubated for 18 to 24 hrs by Time-kill analysis; type: functional, organism-based; conditions: time 18-24 hrs
In short: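 Log-phase time-kill. Overnight TSB culture diluted 1:1000 and grown to OD600 0.6, then diluted 1 in 10 in TSB (about 2.92 × 10^6 CFU per mL). Exposed at 1× or 4× MIC in triplicate at 37 °C. Samples taken at 0, 2, 4, 8, 12 and 24 h, serially diluted in PBS, plated on TSA in duplicate and counted after 18–20 h.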

[4] = test system: Staphylococcus aureus; experiment: Antibacterial activity against Staphylococcus aureus ATCC 25923 assessed as bacterial growth inhibition incubated for 18 to 20 hrs by CLSI based broth microdilution assay; type: functional; conditions: time 18-20 hrs; in short: as §1
[5] = test system: Staphylococcus aureus; experiment: Antibacterial activity against methicillin-resistant Staphylococcus aureus ST239 (ARLG 1663) assessed as bacterial growth inhibition incubated for 18 to 20 hrs by CLSI based broth microdilution assay; type: functional; conditions: time 18-20 hrs; in short: as §1
[6] = test system: Staphylococcus aureus; experiment: Antibacterial activity against methicillin-resistant Staphylococcus aureus ST1312 (ARLG 1649) assessed as bacterial growth inhibition incubated for 18 to 20 hrs by CLSI based broth microdilution assay; type: functional; conditions: time 18-20 hrs; in short: as §1
[7] = test system: Listeria monocytogenes; experiment: Bactericidal activity against Listeria monocytogenes ATCC 19115 assessed as reduction in colony forming unit incubated for 20 hrs; type: functional
In short: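 MBC: after the MIC assay, 4 μL from wells with no growth were spotted in duplicate on TSA. Plates were incubated static at 37 °C for 20 h. MBC was taken as a 99.9% reduction in CFU.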

[8] = test system: Staphylococcus aureus; experiment: Antibacterial activity against methicillin-resistant Staphylococcus aureus ATCC 33592 assessed as bacterial growth inhibition incubated for 18 to 20 hrs by CLSI based broth microdilution assay; type: functional; conditions: time 18-20 hrs; in short: as §1
[9] = test system: Cell membrane; experiment: Induction of cell membrane disruption in Staphylococcus aureus ATCC 25923 at 4 ug/ml incubated for 4 hrs by scanning electron microscopy; conditions: dose 4.0 µg/ml
In short: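 Cells grown overnight in TSB, diluted 1:100 and grown to OD600 0.4, then treated for 4 h; bithionol 10 μg mL−1 as positive control, DMSO as negative control. Fixed in chilled 2.5% glutaraldehyde in 0.1 M cacodylate, post-fixed in 1% OsO4, ethanol-dehydrated, dried with HMDS and platinum-coated. Imaged at 5 kV.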

[10] = test system: Staphylococcus aureus; experiment: Antibacterial activity against methicillin-resistant Staphylococcus aureus USA300 assessed as fold increase in MIC incubated for 30 days by resistance development based broth microdilution assay; type: functional; conditions: time 30 day
In short: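 Multi-step resistance selection over 30 days. MIC determined first. Each day, 5 μL from the turbid well just below the MIC was diluted 1:1000 in CA-MHB and used as inoculum for the next broth microdilution MIC. Resistance defined as a rise of more than four-fold over the starting MIC.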

[11] = test system: Staphylococcus aureus; experiment: Bactericidal activity against Staphylococcus aureus ATCC 25923 assessed as reduction in colony forming unit incubated for 20 hrs; type: functional
In short: (§2)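 Follows the broth microdilution MIC plate. 4 μL taken from each well without growth, spotted in duplicate on tryptic soy agar and incubated static at 37 °C for 20 h. MBC taken as the concentration giving 99.9% reduction in CFU.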

[12] = test system: Staphylococcus aureus; experiment: Bactericidal activity against methicillin-resistant Staphylococcus aureus USA300 assessed as reduction in colony forming unit incubated for 20 hrs; type: functional; in short: as §2
[13] = test system: Enterococcus faecium; experiment: Antibacterial activity against vancomycin-resistant Enterococcus faecium ATCC 700221 assessed as bacterial growth inhibition incubated for 18 to 20 hrs by CLSI based broth microdilution assay

With `FC(F)(F)c1n[nH]cc1[C@@H]1Nc2ccc(S(F)(F)(F)(F)F)cc2[C@H]2[C@@H]3CC[C@@H](C3)[C@H]21` the MIC [1] was 2 µg/mL (≈ 4.35 µM), the MIC [2] was 2 µg/mL (≈ 4.35 µM) and the Activity [3] was “Active”. It also gave an MIC [4] of 2 µg/mL (≈ 4.35 µM), an MIC [5] of 1 µg/mL (≈ 2.18 µM) and an MIC [6] of 2 µg/mL (≈ 4.35 µM). For the same compound, the MBC [7] was 4 µg/mL (≈ 8.71 µM), the MIC [8] was 2 µg/mL (≈ 4.35 µM) and the Activity [9] was “Active”. The “fold change (FC)” value [10] was 1, the MBC [11] was 8 µg/mL (≈ 17.4 µM) and the MBC [12] was 8 µg/mL (≈ 17.4 µM). It also gave an MIC [13] of 2 µg/mL (≈ 4.35 µM).

— ChEMBL document CHEMBL5107946, “SF5- and SCF3-substituted tetrahydroquinoline compounds as potent bactericidal agents against multidrug-resistant persister Gram-positive bacteria” (RSC Med Chem, 2021)
